Test results from ChEMBL document CHEMBL1144275, “Studies on the structure-activity relationship of 2',6'-dimethyl-l-tyrosine (Dmt) derivatives: bioactivity profile of H-Dmt-NH-CH(3)” (Bioorg Med Chem Lett, 2005).
Non-standard residues stand in square brackets, D forms with d. Residues, ends and D or L forms follow the SMILES beside them. Dmt = Cc1cc(O)cc(C)c1C[C@H](N)C(=O)O; Tic = O=C(O)[C@@H]1Cc2ccccc2CN1

Columns and labels:
Rattus norvegicus = organism: Rattus norvegicus; assay: Ratio of binding affinities for opioid receptors delta 1 and mu 1
In short: (§1)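 Ki values given as the mean ± SE of four to seven experiments; selectivity expressed as Kiδ/Kiμ.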

[1] = Binding affinity for rat brain opioid receptor delta 1; in short: as §1
[2] = Binding affinity for rat brain opioid receptor mu 1; in short: as §1
Mus musculus [3] = organism: Mus musculus; assay: Percent antagonism was evaluated relative to morphine in mice using naloxone; assay type: functional
Mus musculus [4] = organism: Mus musculus; assay: Minimum effective dose showing antinociception activity in mice; assay type: functional
In short: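 Minimum effective dose (nmol) for antinociception in mice after intracerebroventricular administration, measured by tail-flick and hot-plate tests.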

Mus musculus [5] = assay: Analgesia was determined by hotplate (HP) test relative to morphine in mice after antinociception of intracerebroventricularly (icv) administration; assay type: functional
Mus musculus [6] = assay: Analgesia was determined by tail-flick (TF) test relative to morphine in mice after antinociception of intracerebroventricularly (icv) administration;Range 0.48-0.55; assay type: functional
Mus musculus [7] = assay: Analgesia was determined by tail-flick (TF) test relative to morphine in mice after antinociception of intracerebroventricularly (icv) administration;Range 1.3-1.7; assay type: functional
Mus musculus [8] = assay: Analgesia was determined by hotplate (HP) test relative to morphine in mice after antinociception of intracerebroventricularly (icv) administration;Range-0.64?0.85; assay type: functional

Row | SMILES | Ratio (Rattus norvegicus) | Ki [1] | Ki [2] | Antagonism (Mus musculus [3]) | MED (Mus musculus [4]) | Activity (Mus musculus [5]) | Activity (Mus musculus [6]) | Activity (Mus musculus [7]) | Activity (Mus musculus [8])
1 | Cc1cc(O)cc(C)c1C[C@H](N)C(=O)NO | 5.58 | 9490 nM | – | – | – | – | – | – | –
2 | Cc1cc(O)cc(C)c1C[C@H](N)C(=O)Nc1ccccc1 | 0.069 | 120 nM | 1730 nM | – | – | – | – | – | –
3 | CCCNC(=O)[C@@H](N)Cc1c(C)cc(O)cc1C | 9.82 | 166 nM | 16.9 nM | – | – | – | – | – | –
4 | Cc1cc(O)cc(C)c1C[C@H](N)C(=O)NCCO | 28.1 | 455 nM | 16.2 nM | – | – | – | – | – | –
5 | Cc1cc(O)cc(C)c1C[C@H](N)C(=O)NCCC(=O)O | 1 | 328 nM | 329 nM | – | – | – | – | – | –
6 | Cc1cc(O)cc(C)c1C[C@H](N)C(N)=O | 13 | 1470 nM | – | 100% | 200 nM | 0.26% | 0.55% | – | –
7 | Cc1cc(O)cc(C)c1C[C@H](N)C(=O)Nc1cccc2ccccc12 | 0.054 | 52.8 nM | 966 nM | – | – | – | – | – | –
8 | Cc1cc(O)cc(C)c1C[C@H](N)C(=O)NC(C)C | 22 | 492 nM | 22.4 nM | – | – | – | – | – | –
9 | Cc1cc(O)cc(C)c1C[C@H](N)C(=O)N1Cc2ccccc2C[C@H]1C(=O)O (H-[Dmt]-[Tic]-OH) | 6.6e-07 | – | 3220 nM | – | – | – | – | – | –
10 | Cc1cc(O)cc(C)c1C[C@H](N)C(=O)O | 1.55 | 46500 nM | – | – | – | – | – | – | –
11 | Cc1cc(O)cc(C)c1C[C@H](N)C(=O)NC1C2CC3CC(C2)CC1C3 (some centres undefined) | 0.23 | 175 nM | 746 nM | – | – | – | – | – | –
12 | Cc1cc(O)cc(C)c1C[C@H](N)C(=O)NC1CCCCC1 | 1.71 | 197 nM | 115 nM | – | – | – | – | – | –
13 | Cc1cc(O)cc(C)c1C[C@H](N)C(=O)NC(C)(C)C | 14.8 | 531 nM | 36 nM | – | – | – | – | – | –
14 | Cc1cc(O)cc(C)c1C[C@H](N)C(=O)NCC(=O)O | 0.43 | 1150 nM | 2700 nM | – | – | – | – | – | –
15 | CNC(=O)[C@@H](N)Cc1c(C)cc(O)cc1C | 61.7 | 460 nM | 7.45 nM | 73% | 30 nM | – | – | 1.7% | 0.85%
16 | Cc1cc(O)cc(C)c1C[C@H](N)C(=O)NCCN | 338 | 3650 nM | 10.8 nM | – | – | – | – | – | –
17 | CCNC(=O)[C@@H](N)Cc1c(C)cc(O)cc1C | 41.6 | 649 nM | 15.6 nM | – | – | – | – | – | –
18 | Cc1cc(O)cc(C)c1C[C@H](N)C(=O)NC12CC3CC(CC(C3)C1)C2 | 0.27 | 208 nM | 767 nM | – | – | – | – | – | –
19 | Cc1cc(O)cc(C)c1C[C@H](N)C(=O)NCN | 13.4 | 2410 nM | 180 nM | – | – | – | – | – | –
20 | CONC(=O)[C@@H](N)Cc1c(C)cc(O)cc1C | 26.3 | 4580 nM | 174 nM | – | – | – | – | – | –
